A short description of data set [1]: Selectivity for inhibition of thrombin over trypsin. The method, boiled down: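 Ratio Ki(trypsin)/Ki(thrombin). Both Ki values came from chromogenic-substrate amidolytic assays, each derived by Cheng–Prusoff from IC50 or from velocity equations with and without inhibitor using the relevant Km.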
Data set [2] is described as follows: Concentration required to double the prothrombin time in human plasma. Format: functional.
Data set [3] can be described thus: Concentration required to double the thrombin time in human plasma. The format is functional.
For another data set, the target named is T1, Serine protease 1 (Bos taurus, UniProt P00760).
T1 sequence (P00760 whole entry): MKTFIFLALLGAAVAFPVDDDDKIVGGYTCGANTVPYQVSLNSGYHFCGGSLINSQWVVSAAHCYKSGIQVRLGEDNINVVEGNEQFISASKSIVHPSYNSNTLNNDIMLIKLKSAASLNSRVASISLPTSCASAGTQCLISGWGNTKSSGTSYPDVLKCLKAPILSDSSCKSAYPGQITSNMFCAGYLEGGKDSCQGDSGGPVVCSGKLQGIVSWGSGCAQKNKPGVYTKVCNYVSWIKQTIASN
The data set is described as follows: In vitro inhibition of bovine trypsin. The method, boiled down: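 Amidolytic assay of thrombin, trypsin and factor Xa activity with chromogenic substrates. Ki was derived by the Cheng–Prusoff relation from IC50, or from reaction velocity equations with and without inhibitor using the substrate Km. Thrombin-over-trypsin selectivity was taken as the ratio Ki(trypsin)/Ki(thrombin).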

Data set [4] is described as follows: Concentration required to double the activated partial thromboplastin time in human plasma. The format is functional.
Data set [5] can be described thus: Dissociation constant was evaluated. The format is physicochemical.
The target in another data set is Coagulation factor X (Homo sapiens, UniProt P00742). The data set can be described thus: In vitro inhibition of Coagulation factor Xa. A digest of the protocol: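 Amidolytic assay with a chromogenic substrate for factor Xa. Ki was derived by the Cheng–Prusoff relation from IC50 values, or from velocity equations with and without inhibitor using the substrate Km.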

The next data set deals with Prothrombin (Homo sapiens, UniProt P00734). The data set is described as follows: In vitro inhibition of human thrombin.

The values below come from ChEMBL document CHEMBL1146655, “Novel thrombin inhibitors incorporating weakly basic heterobicyclic P1-arginine mimetics: optimization via modification of P1 and P3 moieties” (Bioorg Med Chem Lett, 2004).

Where only a bound is given, the exact number is not on record here.

Coagulation factor X, sequence (P00742 41-179 limits assumed): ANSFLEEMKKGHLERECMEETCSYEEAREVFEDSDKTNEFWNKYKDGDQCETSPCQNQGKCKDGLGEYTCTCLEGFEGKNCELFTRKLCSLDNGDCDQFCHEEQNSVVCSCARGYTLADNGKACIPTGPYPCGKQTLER
Coagulation factor X, sequence (P00742 235-488 limits assumed): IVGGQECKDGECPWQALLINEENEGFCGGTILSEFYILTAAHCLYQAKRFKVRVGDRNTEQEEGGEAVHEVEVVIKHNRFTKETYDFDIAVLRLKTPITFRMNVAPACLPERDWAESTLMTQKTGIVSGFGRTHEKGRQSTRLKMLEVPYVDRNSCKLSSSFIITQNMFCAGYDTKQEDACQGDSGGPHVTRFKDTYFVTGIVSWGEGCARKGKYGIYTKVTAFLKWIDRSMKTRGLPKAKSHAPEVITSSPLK

For the compound `Cc1ccc(NS(=O)(=O)Cc2ccccc2)c(=O)n1CC(=O)NCC1CCc2n[nH]cc2C1` (stereo not given), in data set [1], the Selectivity was over 2940. The compound further showed a PT in data set [2] of 30.6 µM. The TT in data set [3] came to 5.2 µM. The compound also returned a Ki on Serine protease 1 of over 500 µM. Moreover, the “2x APTT” value in data set [4] turned out to be 20.5 µM.

In the case of `Cc1ccc(NS(=O)(=O)Cc2ccccc2)c(=O)n1CC(=O)N[C@@H]1CCc2nc(N)sc2C1`, the pKa in data set [5] came out at 6.1. The figures for the inhibition constant (Ki) on Coagulation factor X, on Serine protease 1 and on Prothrombin were 225 µM, 263 µM and 0.071 µM, respectively. Besides, the Selectivity in data set [1] turned out to be 3700. Besides, the “2x APTT” value in data set [4] was determined as 9.52 µM.

Take `Cc1ccc(NS(=O)(=O)Cc2ccccc2)c(=O)n1CC(=O)NC1CCc2nc(N)sc2C1` (stereo not given): the results for the Ki on Coagulation factor X and on Prothrombin were 92 µM and 0.12 µM, respectively. The same compound came in with a Selectivity in data set [1] of 2170. For the same compound, in data set [2], the PT amounted to 41.4 µM. The TT in data set [3] is 6.6 µM. Besides, the “2x APTT” value in data set [4] is 36.5 µM.

Take `Cc1ccc(NS(=O)(=O)Cc2ccc(F)cc2)c(=O)n1CC(=O)NC1CCc2c(sc(=N)n2N)C1` (stereo not given): in data set [5], the pKa stood at 3.17. The results for the Ki on Coagulation factor X, on Serine protease 1 and at Prothrombin were 131 µM, 8.06 µM and 0.022 µM, respectively. For the same compound, the Selectivity in data set [1] worked out at 201. In data set [4], the “2x APTT” value turned out to be 22.6 µM.

Compound `Cc1ccc(NS(=O)(=O)Cc2ccc(F)cc2Cl)c(=O)n1CC(=O)NCC1CCc2n[nH]cc2C1` (stereo not given) returned a pKa in data set [5] of 4. In addition, the Ki was 75 µM on Coagulation factor X, over 300 µM at Serine protease 1 and 0.157 µM on Prothrombin. This compound returned a Selectivity in data set [1] of over 1910. In data set [2], this compound showed a PT of 120 µM. In addition, in data set [3], the TT amounted to 10.8 µM. In data set [4], the “2x APTT” value was found to be 50 µM.

In data set [5], `Cc1ccc(NS(=O)(=O)Cc2ccccc2)c(=O)n1CC(=O)NC1CCc2c(sc(=N)n2N)C1` (stereo not given) displayed a pKa of 3.17. Also, the results for the Ki at Coagulation factor X, at Serine protease 1 and on Prothrombin were over 200 µM, 2.71 µM and 0.042 µM, respectively. This compound also displayed a Selectivity in data set [1] of 65. The “2x APTT” value in data set [4] is 2.4 µM.

The compound `Cc1ccc(NS(=O)(=O)Cc2cccc(C(F)(F)F)c2)c(=O)n1CC(=O)NC1CCc2nc(N)sc2C1` (stereo not given) displayed a pKa in data set [5] of 6.1. In addition, the figures for the Ki at Coagulation factor X and on Serine protease 1 were 81 µM and over 200 µM, respectively. The same compound displayed a Selectivity in data set [1] of over 300. In data set [2], the PT turned out to be 435 µM. In addition, in data set [3], the TT came to 125 µM. Also, the “2x APTT” value in data set [4] was 428 µM.

For `Cc1ccc(CS(=O)(=O)Nc2ccc(C)n(CC(=O)NC3CCc4nc(N)sc4C3)c2=O)cc1` (stereo not given), the pKa in data set [5] amounted to 6.1. In addition, the Ki at Coagulation factor X was 80 µM; at Serine protease 1, 246 µM; on Prothrombin it was 0.1 µM. The same compound showed a Selectivity in data set [1] of 2460. Besides, the PT in data set [2] came to 56 µM. Further, the TT in data set [3] was determined as 12 µM. Moreover, the “2x APTT” value in data set [4] is 31.3 µM.

With `CCCCS(=O)(=O)Nc1ccc(C)n(CC(=O)NC2CCc3nc(N)sc3C2)c1=O` (stereo not given), the pKa in data set [5] was determined as 6.1. The Ki at Coagulation factor X turned out to be 179 µM; on Prothrombin, 1.34 µM. Further, the Selectivity in data set [1] was 38.

With `Cc1ccc(NS(=O)(=O)Cc2ccc(F)cc2)c(=O)n1CC(=O)N[C@@H]1CCc2nc(N)sc2C1`, in data set [5], the pKa worked out at 6.1. Moreover, the Ki at Coagulation factor X was over 500 µM; at Serine protease 1, over 700 µM; on Prothrombin, 0.077 µM. The compound further came in with a Selectivity in data set [1] of over 9090. In addition, in data set [4], the “2x APTT” value is 20.1 µM.

`Cc1ccc(CS(=O)(=O)Nc2ccc(C)n(CC(=O)NCC3CCc4n[nH]cc4C3)c2=O)cc1` (stereo not given) had a pKa in data set [5] of 4. Moreover, the results for the Ki on Coagulation factor X, at Serine protease 1 and at Prothrombin were 228 µM, over 300 µM and 0.102 µM, respectively. In data set [1], this compound had a Selectivity of over 2900. Moreover, the PT in data set [2] is 26.8 µM. Moreover, in data set [3], the TT turned out to be 3.4 µM. Also, in data set [4], the “2x APTT” value came out at 18.8 µM.

As for `Cc1ccc(NS(=O)(=O)Cc2cccc(C(F)(F)F)c2)c(=O)n1CC(=O)NCC1CCc2n[nH]cc2C1` (stereo not given), in data set [5], the pKa came out at 4. The figures for the Ki on Coagulation factor X, at Serine protease 1 and at Prothrombin were 252 µM, 425 µM and 0.562 µM, respectively. The compound further displayed a Selectivity in data set [1] of 757. This compound came in with a PT in data set [2] of 293 µM. This compound registered a TT in data set [3] of 36.6 µM. Also, the “2x APTT” value in data set [4] was determined as 447 µM.

`CCCS(=O)(=O)Nc1ccc(C)n(CC(=O)NC2CCc3nc(N)sc3C2)c1=O` (stereo not given) gave a pKa in data set [5] of 6.1. The Ki amounted to 200 µM on Coagulation factor X, 64.3 µM at Serine protease 1 and 2.3 µM at Prothrombin. Moreover, the Selectivity in data set [1] stood at 28.

Regarding `CCCS(=O)(=O)Nc1ccc(C)n(CC(=O)NCC2CCc3nc(N)sc3C2)c1=O` (stereo not given), the pKa in data set [5] was 6.5. This compound also had a Ki at Prothrombin of 3.8 µM.

`Cc1ccc(NS(=O)(=O)Cc2ccc(F)cc2Cl)c(=O)n1CC(=O)NC1CCc2nc(N)sc2C1` (stereo not given) came in with a pKa in data set [5] of 6.1. Moreover, the Ki at Coagulation factor X worked out at 69 µM; at Serine protease 1, 1920 µM; on Prothrombin it was 0.157 µM. The compound further returned a TT in data set [3] of 93.8 µM. Also, in data set [4], the “2x APTT” value stood at 94 µM.

As for `Cc1ccc(NS(=O)(=O)Cc2ccccc2)c(=O)n1CC(=O)N[C@H]1CCc2nc(N)sc2C1`, the pKa in data set [5] amounted to 6.1. Besides, the figures for the Ki on Coagulation factor X and at Prothrombin were 371 µM and 1.16 µM, respectively. In data set [1], this compound showed a Selectivity of 253.

Consider `Cc1ccc(NS(=O)(=O)Cc2ccc(F)cc2)c(=O)n1CC(=O)NC1CCc2nc(N)sc2C1` (stereo not given), for which, in data set [5], the pKa was 6.1. For the same compound, the Ki at Coagulation factor X is over 300 µM; at Serine protease 1 it was over 800 µM; at Prothrombin it was 0.1 µM. In data set [1], the Selectivity is over 8000. Further, in data set [2], the PT was 57.7 µM. In addition, the TT in data set [3] stood at 5.1 µM. Also, the “2x APTT” value in data set [4] was 28.7 µM.

`Cc1ccc(NS(=O)(=O)Cc2ccc(F)cc2)c(=O)n1CC(=O)N[C@H]1CCc2nc(N)sc2C1` registered a pKa in data set [5] of 6.1. Besides, the Ki at Coagulation factor X is 176 µM; at Serine protease 1 it was over 700 µM. In data set [1], the Selectivity was over 123.

`Cc1ccc(NS(=O)(=O)Cc2ccc(F)cc2)c(=O)n1CC(=O)NCC1CCc2n[nH]cc2C1` (stereo not given) registered a pKa in data set [5] of 4. The Ki at Coagulation factor X worked out at 314 µM; on Serine protease 1, 258 µM; at Prothrombin, 0.149 µM. Besides, in data set [1], the Selectivity stood at 1720. In data set [2], the PT came to 34 µM. The TT in data set [3] turned out to be 3.9 µM. Further, the “2x APTT” value in data set [4] was found to be 15.8 µM.
